Data taken from ChEMBL document CHEMBL1914406, “Inhibitory effect of novel 5-O-acyl juglones on mammalian DNA polymerase activity, cancer cell growth and inflammatory response” (Bioorg Med Chem, 2011).
Activity calls are given as the source filed them. The rule behind the calls is not given here.

Biological target: T1, DNA polymerase kappa (Homo sapiens) (UniProt Q9UBT6)
T1 sequence (whole entry): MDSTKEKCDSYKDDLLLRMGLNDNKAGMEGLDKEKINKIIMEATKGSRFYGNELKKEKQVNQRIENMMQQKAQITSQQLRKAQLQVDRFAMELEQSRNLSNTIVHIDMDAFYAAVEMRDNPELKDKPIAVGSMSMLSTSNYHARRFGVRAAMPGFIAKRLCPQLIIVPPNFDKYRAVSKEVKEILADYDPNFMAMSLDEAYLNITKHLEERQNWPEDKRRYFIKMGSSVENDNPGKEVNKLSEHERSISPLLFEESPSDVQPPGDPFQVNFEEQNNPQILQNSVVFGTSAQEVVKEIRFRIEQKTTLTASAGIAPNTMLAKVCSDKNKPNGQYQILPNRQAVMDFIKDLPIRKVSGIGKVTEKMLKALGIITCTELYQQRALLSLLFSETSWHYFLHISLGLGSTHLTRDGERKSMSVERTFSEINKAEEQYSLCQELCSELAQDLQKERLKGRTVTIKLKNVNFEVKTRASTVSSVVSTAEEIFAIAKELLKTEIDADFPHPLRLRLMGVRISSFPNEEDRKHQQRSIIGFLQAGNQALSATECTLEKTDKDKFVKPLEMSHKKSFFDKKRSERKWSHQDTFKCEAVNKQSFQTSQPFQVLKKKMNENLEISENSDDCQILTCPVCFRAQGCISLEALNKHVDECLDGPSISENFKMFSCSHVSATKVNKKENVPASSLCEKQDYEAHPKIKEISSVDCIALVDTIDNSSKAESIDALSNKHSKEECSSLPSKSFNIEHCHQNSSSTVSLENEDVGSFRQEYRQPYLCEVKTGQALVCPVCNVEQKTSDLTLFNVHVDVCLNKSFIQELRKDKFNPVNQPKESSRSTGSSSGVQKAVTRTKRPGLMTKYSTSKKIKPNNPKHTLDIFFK
Assay: Inhibition of C-terminal His6-tagged human DNA polymerase kappa (amino acids 1 to 560) using poly(dA)/oligo(dT)18 (A/T = 2/1) and dTTP as the DNA template-primer and nucleotide substrate at 10 uM after 60 mins
Conditions: not given

Row | SMILES | inhibition
1 | CCCCCCCCCCCC(=O)O [DODECANOATE] | inactive
2 | CC/C=C\C/C=C\C/C=C\CCCCCCCC(=O)O [LINOLENIC ACID] | inactive
3 | CCCCC/C=C\C/C=C\CCCCCCCC(=O)O [LINOLEIC ACID] | inactive
4 | CC(=O)O [ACETIC ACID] | inactive
5 | CCCCCCCCCCCCCCCCCC(=O)O [STEARIC ACID] | inactive

Test system: not listed separately
Assay: Cytotoxicity against mouse RAW264.7 cells
Type: cell-based
Conditions: read-out: LD50 (the source's name)

Row | SMILES | CC50
6 | CCCCCCCCCCCC(=O)O [DODECANOATE] | > 10 µM
7 | CC/C=C\C/C=C\C/C=C\CCCCCCCC(=O)O [LINOLENIC ACID] | > 10 µM
8 | CCCCC/C=C\C/C=C\CCCCCCCC(=O)O [LINOLEIC ACID] | > 10 µM
9 | CC(=O)O [ACETIC ACID] | > 10 µM
10 | CCCCCCCCCCCCCCCCCC(=O)O [STEARIC ACID] | > 10 µM

Biological target: T2, DNA polymerase lambda (Homo sapiens) (UniProt Q9UGP5)
T2 sequence (whole entry): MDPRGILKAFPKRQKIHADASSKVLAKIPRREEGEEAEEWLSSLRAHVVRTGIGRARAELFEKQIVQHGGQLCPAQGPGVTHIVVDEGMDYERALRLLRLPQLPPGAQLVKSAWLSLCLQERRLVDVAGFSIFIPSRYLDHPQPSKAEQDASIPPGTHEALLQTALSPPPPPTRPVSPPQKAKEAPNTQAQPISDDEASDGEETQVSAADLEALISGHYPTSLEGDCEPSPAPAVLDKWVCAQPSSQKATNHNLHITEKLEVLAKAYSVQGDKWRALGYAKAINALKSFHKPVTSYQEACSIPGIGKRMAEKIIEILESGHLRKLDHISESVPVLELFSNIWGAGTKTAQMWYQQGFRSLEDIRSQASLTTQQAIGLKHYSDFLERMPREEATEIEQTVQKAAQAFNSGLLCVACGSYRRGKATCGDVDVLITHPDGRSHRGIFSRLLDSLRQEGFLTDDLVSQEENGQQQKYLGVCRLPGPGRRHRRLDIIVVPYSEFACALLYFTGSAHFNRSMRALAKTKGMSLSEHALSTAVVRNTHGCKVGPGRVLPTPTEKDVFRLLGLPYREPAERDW
Assay: Inhibition of recombinant His-tagged human DNA polymerase lambda using poly(dA)/oligo(dT)18 (A/T = 2/1) and dTTP as the DNA template-primer and nucleotide substrate at 10 uM after 60 mins
Conditions: not given
How it was run: (§1)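 Compound in DMSO, sonicated 30 s. Premixed 0 °C, 10 min with enzyme (0.05 units) in 50 mM Tris-HCl pH 7.5, 1 mM DTT, 50% glycerol, 0.1 mM EDTA, then added to standard reaction mixture. Template-primers: poly(dA)/oligo(dT)18 (2/1) for pols, oligo(dT)18 for TdT, poly(rA)/oligo(dT)18 for HIV-1 RT, with [3H]dTTP. 60 min at 37 °C (Taq 74 °C). Activity relative to no-inhibitor control; mean ± SE of three experiments.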

Row | SMILES | inhibition
11 | CCCCCCCCCCCC(=O)O [DODECANOATE] | inactive
12 | CC/C=C\C/C=C\C/C=C\CCCCCCCC(=O)O [LINOLENIC ACID] | inactive
13 | CCCCC/C=C\C/C=C\CCCCCCCC(=O)O [LINOLEIC ACID] | inactive
14 | CC(=O)O [ACETIC ACID] | inactive
15 | CCCCCCCCCCCCCCCCCC(=O)O [STEARIC ACID] | inactive

Organism: Homo sapiens
Assay: Inhibition of histidine-tagged human DNA polymerase gamma using bovine deoxyribonuclease 1-treated DNA and dNTP as the DNA template-primer and nucleotide substrate at 10 uM after 60 mins
Conditions: not given

Row | SMILES | inhibition
16 | CCCCCCCCCCCC(=O)O [DODECANOATE] | inactive
17 | CC/C=C\C/C=C\C/C=C\CCCCCCCC(=O)O [LINOLENIC ACID] | inactive
18 | CCCCC/C=C\C/C=C\CCCCCCCC(=O)O [LINOLEIC ACID] | inactive
19 | CC(=O)O [ACETIC ACID] | inactive
20 | CCCCCCCCCCCCCCCCCC(=O)O [STEARIC ACID] | inactive
21 | CC1=CC(=O)c2ccccc2C1=O | Active

Test system: RAW264.7
Assay: Cytotoxicity against mouse RAW264.7 cells at 5 uM
Type: cell-based
Conditions: raw264.7, 5 µM

Row | SMILES | Activity
22 | CCCCCCCCCCCC(=O)O [DODECANOATE] | Non-toxic
23 | CC/C=C\C/C=C\C/C=C\CCCCCCCC(=O)O [LINOLENIC ACID] | Non-toxic
24 | CCCCC/C=C\C/C=C\CCCCCCCC(=O)O [LINOLEIC ACID] | Non-toxic
25 | CC(=O)O [ACETIC ACID] | Non-toxic
26 | CCCCCCCCCCCCCCCCCC(=O)O [STEARIC ACID] | Non-toxic

Test system: Mus musculus
Assay: Antiinflammatory activity in mouse assessed as inhibition of TPA-induced mouse ear edema at 500 ug/ear administered 30 mins before TPA challenge measured after 7 hrs relative to untreated control
Type: functional, organism-based
Conditions: not given
How it was run: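 Compound (500 µg) applied to one mouse ear; 30 min later TPA (0.5 µg) applied to both ears. Edema scored after 7 h and expressed as percentage of edema. Mean ± SE, n = 6.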

Row | SMILES | Activity
27 | CCCCCCCCCCCC(=O)O [DODECANOATE] | inactive
28 | CC/C=C\C/C=C\C/C=C\CCCCCCCC(=O)O [LINOLENIC ACID] | inactive
29 | CCCCC/C=C\C/C=C\CCCCCCCC(=O)O [LINOLEIC ACID] | inactive
30 | CC(=O)O [ACETIC ACID] | inactive
31 | CCCCCCCCCCCCCCCCCC(=O)O [STEARIC ACID] | inactive

Biological target: T2, DNA polymerase lambda (Homo sapiens)
Assay: Inhibition of recombinant His-tagged human DNA polymerase lambda using bovine deoxyribonuclease 1-treated DNA and dNTP as the DNA template-primer and nucleotide substrate at 10 uM after 60 mins
Conditions: not given

Row | SMILES | inhibition
32 | CCCCCCCCCCCC(=O)O [DODECANOATE] | inactive
33 | CC/C=C\C/C=C\C/C=C\CCCCCCCC(=O)O [LINOLENIC ACID] | inactive
34 | CCCCC/C=C\C/C=C\CCCCCCCC(=O)O [LINOLEIC ACID] | inactive
35 | CC(=O)O [ACETIC ACID] | inactive
36 | CCCCCCCCCCCCCCCCCC(=O)O [STEARIC ACID] | inactive

Test system: HCT-116
Assay: Cytotoxicity against human HCT116 cells by WST-1 assay
Type: functional, cell-based
Conditions: not given
How it was run: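 HCT116 colon carcinoma cells (ATCC) grown in McCoy's 5A with 10% FBS, penicillin and streptomycin, 37 °C, 5% CO2. Plated at 1 × 10⁴ cells/well together with compound, which was diluted from a 10 mM DMSO stock into medium (final 0.5% DMSO). Incubated 24 h. Viability read by WST-1, expressed relative to untreated cells.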

Row | SMILES | Activity
37 | CCCCCCCCCCCC(=O)O [DODECANOATE] | inactive
38 | CC/C=C\C/C=C\C/C=C\CCCCCCCC(=O)O [LINOLENIC ACID] | inactive
39 | CCCCC/C=C\C/C=C\CCCCCCCC(=O)O [LINOLEIC ACID] | inactive
40 | CC(=O)O [ACETIC ACID] | inactive
41 | CCCCCCCCCCCCCCCCCC(=O)O [STEARIC ACID] | inactive

Organism: Bos taurus
Assay: Inhibition of calf DNA polymerase alpha using poly(dA)/oligo(dT)18 (A/T = 2/1) and dTTP as the DNA template-primer and nucleotide substrate at 10 uM after 60 mins
Conditions: not given
How it was run: as §1

Row | SMILES | inhibition
42 | CCCCCCCCCCCC(=O)O [DODECANOATE] | inactive
43 | CC/C=C\C/C=C\C/C=C\CCCCCCCC(=O)O [LINOLENIC ACID] | inactive
44 | CCCCC/C=C\C/C=C\CCCCCCCC(=O)O [LINOLEIC ACID] | inactive
45 | CC(=O)O [ACETIC ACID] | inactive
46 | CCCCCCCCCCCCCCCCCC(=O)O [STEARIC ACID] | inactive

Biological target: T1, DNA polymerase kappa (Homo sapiens)
Assay: Inhibition of C-terminal His6-tagged human DNA polymerase kappa (amino acids 1 to 560) using bovine deoxyribonuclease 1-treated DNA and dNTP as the DNA template-primer and nucleotide substrate at 10 uM after 60 mins
Conditions: not given

Row | SMILES | inhibition
47 | CCCCCCCCCCCC(=O)O [DODECANOATE] | inactive
48 | CC/C=C\C/C=C\C/C=C\CCCCCCCC(=O)O [LINOLENIC ACID] | inactive
49 | CCCCC/C=C\C/C=C\CCCCCCCC(=O)O [LINOLEIC ACID] | inactive
50 | CC(=O)O [ACETIC ACID] | inactive
51 | CCCCCCCCCCCCCCCCCC(=O)O [STEARIC ACID] | inactive

Organism: Homo sapiens
Assay: Inhibition of histidine-tagged human DNA polymerase gamma using poly(dA)/oligo(dT)18 (A/T = 2/1) and dTTP as the DNA template-primer and nucleotide substrate at 10 uM after 60 mins
Conditions: not given
How it was run: as §1

Row | SMILES | inhibition
52 | CCCCCCCCCCCC(=O)O [DODECANOATE] | inactive
53 | CC/C=C\C/C=C\C/C=C\CCCCCCCC(=O)O [LINOLENIC ACID] | inactive
54 | CCCCC/C=C\C/C=C\CCCCCCCC(=O)O [LINOLEIC ACID] | inactive
55 | CC(=O)O [ACETIC ACID] | inactive
56 | CCCCCCCCCCCCCCCCCC(=O)O [STEARIC ACID] | inactive
57 | CC1=CC(=O)c2ccccc2C1=O | Active

Test system: RAW264.7
Assay: Antiinflammatory activity in mouse RAW264.7 cells assessed as inhibition of LPS-induced TNFalpha secretion at 5 uM treated 30 mins before LPS challenge measured after 24 hrs by ELISA
Type: functional, cell-based
Conditions: not given
How it was run: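 RAW264.7 cells in MEM with 4.5 g/L glucose, 10% FCS, 5 mM L-glutamine, at 37 °C in 5% CO2. Seeded at 5 × 10⁴ cells/well and grown 24 h. Compound (final 1 and 5 µM) given 30 min before 100 ng/mL LPS. After 24 h, TNF-α in the medium measured by ELISA, relative to the no-compound value (100%). Mean ± SE, n = 4.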

Row | SMILES | Activity
58 | CCCCCCCCCCCC(=O)O [DODECANOATE] | inactive
59 | CC/C=C\C/C=C\C/C=C\CCCCCCCC(=O)O [LINOLENIC ACID] | inactive
60 | CCCCC/C=C\C/C=C\CCCCCCCC(=O)O [LINOLEIC ACID] | inactive
61 | CC(=O)O [ACETIC ACID] | inactive
62 | CCCCCCCCCCCCCCCCCC(=O)O [STEARIC ACID] | inactive

Organism: Bos taurus
Assay: Inhibition of calf DNA polymerase alpha using bovine deoxyribonuclease 1-treated DNA and dNTP as the DNA template-primer and nucleotide substrate at 10 uM after 60 mins
Conditions: not given

Row | SMILES | inhibition
63 | CCCCCCCCCCCC(=O)O [DODECANOATE] | inactive
64 | CC/C=C\C/C=C\C/C=C\CCCCCCCC(=O)O [LINOLENIC ACID] | inactive
65 | CCCCC/C=C\C/C=C\CCCCCCCC(=O)O [LINOLEIC ACID] | inactive
66 | CC(=O)O [ACETIC ACID] | inactive
67 | CCCCCCCCCCCCCCCCCC(=O)O [STEARIC ACID] | inactive
